The source of these data is the RNAGym collection of RNA variant scans (doi:10.1126/science.aae0568).

This sample holds only a part of the variants without activity.

The chains are these.
B1: tRNA (parent)
chain: GUUCCGUUGGCGUAAUGGUAACGCGUCUCCCUCCUAAGGAGAAGACUGCGGGUUCGAGUCCCGUACGGAACG

In the data set the parent is B1. The data set is described as follows: yeast fitness relative to wild type (ratio to wild type); higher = fitter; tRNA-Arg(CCU), competitive growth, 37 C, YPD. The method in brief: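 Start and end populations of a pooled competition were compared by 100-nucleotide paired-end sequencing of gene amplicons. The Saccharomyces cerevisiae strains carried tRNA-Arg(CCU) gene variants at the native genomic locus, synthesised with a 3% per-site mutation rate at 69 sites, and competed in YPD at 37°C for 24 hours in six parallel replicates. Darwinian fitness relative to wild type was based on the change in genotype frequencies. Genotypes required ≥ 100 starting reads, and estimates < 0.5 were set to 0.5.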
As to GUUCCGUUAGCGUAAUCGUAACGCGUCUCCCUCCUAAGGAGAAGUCUGCGGGUUCGAGUCCCGUCCGGAACG [G9A G17C A45U A65C], the yeast fitness is 0.583.

On to GUUCCGUUAGCGUAACGGUGACGCGUCUCCCUCCUAAGGAGGAGACUGCGGGUUCGAGUCCCGUACGGAACG [G9A U16C A20G A42G], for which the yeast fitness was at most 0.5.

GUUCCGUUAGCUUUAUGGUAACGCGUCUCCCUCCUAAGGAGAAGACUGCGGGAUCGAGUCCCGUACGGAACG [G9A G12U A14U U53A]: the yeast fitness stood at 0.529.

As to GUUCCGUUAGCGGAAUGGUAACGCGUCUCCCUCCUGAGGAGAAGACUGCGGGUUCGAGUCCCGUACGGAACG [G9A U13G A36G], the yeast fitness was determined as 0.574.

Consider GUUCCGUUAGCGUAAUGGUAACGCGUCUCCCUCCUAAGGAGAAGACUACCGGUUCGAGUCCCGUACGGAACG [G9A G48A G50C], for which the yeast fitness came out at 0.581.

As for GUUCCGUUAGCGUAAUGGUAACGCGACUCCCUCCUAAGGAGAUGACUGCGGGUUCGAGUCCCGUUCGGAACG [G9A U26A A43U A65U], the yeast fitness was 0.562.

For the variant GUUCCGUUAGCCUAAUGGUAACGCCUCUCGAUCCUAAGGAGAAGACUGCACGUUCGAGUCCCGUACGGAACG [G9A G12C G25C C30G C31A G50A G51C], the yeast fitness was at most 0.5.

Regarding GUUCCGUUAGCAUAAUGGUAAUGCGUCUCCCUCCUAAGGAGAAGACUGCGGGGUCGAGUCCCGUACGGAACG [G9A G12A C22U U53G], the yeast fitness was at most 0.5.

Turning to GUUCCGUUAGCGUAAUGGUAACGCGUCUCCCUCCUAAGGAGAAGACUGCGGGUUCGAGUCCCGUACGACACG [G9A G68A A69C], the yeast fitness is 0.802.

Turning to GUUCCGUUAGCGUAAUGGUAACGCGUCUCCCUCCUAAGGAGAAGACUGCGGGUUCGAGUCCCGUACGAAACG [G9A G68A], the yeast fitness stood at 0.864.

For the variant GUUCCGUUAGCGUAAUGGUAACGCGCCUCCCUCCUAAGGAGAAGACUGUGGGUUCGAGUCCCGUACGGAACG [G9A U26C C49U], the yeast fitness was determined as 0.685.

Regarding GUUCCGUUAGCGUAAUGGUAACGCCUCUCCCUCCUAAGGAGCAGACUGCGGGUUCGAGUCCCGUACGGAACG [G9A G25C A42C], the yeast fitness amounted to 1.

Take GUUCCGUUAGCGUAAUGGGAACGCGUCUCCCUCCUACGGAGAUGAGUGCGGGUUCGAGUCCCGUACGGAACG [G9A U19G A37C A43U C46G]: the yeast fitness is 0.581.

Turning to GUUCCGUUAGCGUAAUGGUAACCCGUCUCCCUCCUAAGGAGAAGGCUGCGGGUUCGAGUCCCGUACGGAACG [G9A G23C A45G], the yeast fitness is 0.575.

For GUUCCGUUAGCGUAAUGGUAACCCGUCUCCCUCCUAAGGAGAAGACUGCGGGUUCGAGACCCGUACGGAACG [G9A G23C U59A], the yeast fitness is at most 0.5.

GUUCCGUUAGCGUAAUGAUAACGGGUCUCCCUCCUAAGGAGAAGUCUGCGGGUUCGAGUCCCGUACGGAACG [G9A G18A C24G A45U]: the yeast fitness is 0.52.

GUUCCGUUAGCGUAACGGUAACGCGUCUCGCUCGUAAGGGGAAGACUGCGGGUUCGAGUCGCGUACGGGACG [G9A U16C C30G C34G A40G C61G A69G]: the yeast fitness was at most 0.5.

For the variant GUUCCGUUAGCGAAAUGGUAACGCGUCUCCCUCCUAAGGAGAAGACUGCGGGUUCGAGUCCCGUGUGGAACG [G9A U13A A65G C66U], the yeast fitness is at most 0.5.

For GUUCCGUUAGCGUAAUCGUAACGCGUCUGCCUCCUAAGGAGAAGACUGCGGGUUCGAGUCCCGUACGGAACG [G9A G17C C29G], the yeast fitness was determined as 0.567.

With GUUCCGUUAGCGAAAUGGUAACGCGUCUCCCUCCUAAGGAGAAGACUGCGGGUUCGAGUCCCGUACGGUACG [G9A U13A A69U], the yeast fitness amounted to 0.811.

As to GUUCCGUUAGCGAAAUGGUAACGCGUCUCCCUCCUAAGGAGAAGACUGCGGGUUCGAGUCCCGUACGGCACG [G9A U13A A69C], the yeast fitness came to 0.809.

With GUUCCGUUAGCGUAAUGGAAACGCGACUCCCUCUUAAGGAGAAGACUGCGGGUUCGAGUCCCGUACGGAACG [G9A U19A U26A C34U], the yeast fitness is at most 0.5.

For GUUCCGUUAGCGUAAUGAUAACGCGUCUCCCUCCUAAGGAGAAGACUGCGGGUUCGAGUGCCGUACGGAACG [G9A G18A C60G], the yeast fitness is at most 0.5.

For GUUCCGUUAGCGUAAUGGUAACACCUCCCCCUCCUAAGGAGAAGACUGCGGGUUCGAGUCCCGUACGGAACG [G9A G23A G25C U28C], the yeast fitness is at most 0.5.

For the variant GUUCCGUUAGCGUAAUGGUAACGCGUCUCCCUCCUAAGGAGAAGACUGCGAGUUCGUGCCCCGUACGGAACG [G9A G51A A57U U59C], the yeast fitness was at most 0.5.

Turning to GUUCCGUUAGCGUAAUGGUAACGCGUCUCCCUCCUAAGGAGAAAACUACCGGUUCGAGUCCCGUACGGAACG [G9A G44A G48A G50C], the yeast fitness is at most 0.5.

Turning to GUUCCGUUAGCGUAAUGGUAACGCGUCUCCCUCCUAAGGAGAAGACUGCGGGUUCGAAUCCCGUACGGAACG [G9A G58A], the yeast fitness amounted to 0.918.

In the case of GUUCCGUUACCGUAAUAGUAACGCAUCUCCCUCCUAAGGAGAAGACUGCGGGUUCGAGUCCCGUACGGAACG [G9A G10C G17A G25A], the yeast fitness is at most 0.5.

As to GUUCCGUUAGCGAAAUGGUAACGCGUCUCCCUCCUAAGGAGAAGACUGCGGGUUCGAGUCCCGUACGGAACG [G9A U13A], the yeast fitness worked out at 1.03.

Regarding GUUCCGUUAGCGUAAUGGUAACGCGUCUCCCUCCUAAGGAGAAGACUGCGGGUUCGAGUCCCCUACGGAACG [G9A G63C], the yeast fitness came to 0.872.

GUUCCGUUAGCGUAAUGGUAACGCGUCCCCCUCCUAAGGAGAAGACUGCGGGUUCGAGUCCCGUACGGAACG [G9A U28C]: the yeast fitness came out at 0.855.

With GUUCCGUUAGCGUAAUGGUAACGCGGCUCCCUCCUAAGGAGAAGACUGCGGGUUCGAGUCCCGUACGGGCCG [G9A U26G A69G A70C], the yeast fitness is at most 0.5.

On to GUUCCGUUAGCGUAAUGGUAACGCGUCUCCCUCCUAAGGAGAAGACUACGGGUUCGAGUCCCGUACGCAACG [G9A G48A G68C], for which the yeast fitness is 0.984.

For GUUCCGUUAGCUUUAUGGUAACGCGUCUCCCUCCUAUGGAGAAGACUGGGGGUUCGAGUGCCGUACGGAACG [G9A G12U A14U A37U C49G C60G], the yeast fitness was at most 0.5.

As to GUUCCGUUAGCGUAAUGGUAACCCGUCUCCCUCCUAGGGAGAAGACUGCGGGUUCGAGUCCCGUACGGAACG [G9A G23C A37G], the yeast fitness was at most 0.5.

Regarding GUUCCGUUAGCGGAAUGGUAACGCGUCUCCCUCCUGAGGAGAAGACUGCGGGUUCGAGACCCGUACGGAACG [G9A U13G A36G U59A], the yeast fitness is 0.68.

Take GUUCCGUUAGCGCAAUGGUAACGCGUGUCCCUCCUAAGGAGAAGACUGCGGGAUCGAGUACCGUGCGGAACG [G9A U13C C27G U53A C60A A65G]: the yeast fitness was at most 0.5.
